Here are results for one compound from ChEMBL document CHEMBL3621120, “Discovery of ((4-(5-(Cyclopropylcarbamoyl)-2-methylphenylamino)-5-methylpyrrolo[1,2-f][1,2,4]triazine-6-carbonyl)(propyl)carbamoyloxy)methyl-2-(4-(phosphonooxy)phenyl)acetate (BMS-751324), a Clinical Prodrug of p38α MAP Kinase Inhibitor” (J Med Chem, 2015).

Data set [1] relates to Rattus norvegicus. The data set can be described thus: AUC in Sprague-Dawley rat assessed as plasma BMS-582949 level at 1 mg/kg, po dose equivalent to BMS-582949 after 24 hrs by LC/MS/MS method. Conditions: in vivo; call rule not given here. More on the design: time < 24 hr, dose 1 mg/kg, route oral. Type of data set: ADME, organism-based.
Data set [2] concerns the target T1, Liver carboxylesterase (Sus scrofa, UniProt Q29550).
T1 sequence (Q29550 whole entry): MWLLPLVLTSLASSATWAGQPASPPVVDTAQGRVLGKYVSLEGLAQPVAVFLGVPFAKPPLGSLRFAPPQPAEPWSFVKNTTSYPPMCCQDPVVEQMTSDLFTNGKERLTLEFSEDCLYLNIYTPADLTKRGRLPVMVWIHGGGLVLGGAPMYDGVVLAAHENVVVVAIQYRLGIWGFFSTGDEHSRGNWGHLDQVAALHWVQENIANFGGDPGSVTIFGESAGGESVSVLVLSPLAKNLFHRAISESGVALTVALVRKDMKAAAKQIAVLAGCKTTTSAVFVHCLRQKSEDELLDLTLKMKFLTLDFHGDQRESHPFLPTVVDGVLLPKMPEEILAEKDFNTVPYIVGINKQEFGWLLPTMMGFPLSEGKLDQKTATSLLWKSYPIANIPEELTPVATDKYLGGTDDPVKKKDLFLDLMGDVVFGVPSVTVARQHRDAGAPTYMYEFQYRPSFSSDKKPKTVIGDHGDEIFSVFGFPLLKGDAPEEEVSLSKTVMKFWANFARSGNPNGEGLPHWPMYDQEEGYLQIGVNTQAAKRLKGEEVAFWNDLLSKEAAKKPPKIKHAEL
The data set can be described thus: Stability assessed as porcine liver esterase-mediated drug degradation by measuring compound remaining level in pH 7.4 potassium phosphate buffer at 10 uM incubated for 1 hr by LC/MS/MS. Type of data set: ADME, tissue-based. Conditions: pig, read-out: Stability. In a few lines:
(§1)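 Porcine liver esterase with substrate at 10 µM in 89 mM potassium phosphate pH 7.4, 37 °C. Reaction started by adding compound. Aliquots taken at 0, 15, 30 and 60 min and quenched with acetonitrile. After centrifugation at 4 °C, percent remaining quantified by LC/MS/MS.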

Data set [3] is described as follows: Solubility of the compound in pH 1.2 solution at room temperature. It counts as physicochemical.
In data set [4] the target is T1, Liver carboxylesterase. The data set can be described thus: Stability assessed as porcine liver esterase-mediated drug degradation by measuring compound remaining level in pH 7.4 potassium phosphate buffer at 10 uM incubated for 0.25 hrs by LC/MS/MS. It counts as ADME, tissue-based. As to conditions: pig, read-out: Stability. Put shortly: as §1
Data set [5] concerns Rattus norvegicus. The data set is described as follows: Inhibition of paw swelling in Lewis rat adjuvant arthritis model assessed as reduction in hind paw volume at 1 mg/kg, po bid dose equivalent to BMS-582949 beginning on day 11 post adjuvant challenge by volume displacement plethysmometry method relative to control. It counts as functional. Conditions: 264 h. In a few lines:
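Male Lewis rats given complete Freund's adjuvant on day 1; from day 11 compounds dosed orally BID in 0.5 mL vehicle (prodrug as aqueous suspension in 0.75% Methocel, 0.1% Tween 80; parent in PEG 300). Paw volume measured 3 times per week for rest of study; paw swelling inhibition reported.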

The target in data set [6] is T2, Alkaline phosphatase, placental type (Homo sapiens, UniProt P05187). The data set is described as follows: Stability assessed as human placental ALP-mediated drug degradation by measuring compound remaining level in pH 7.5 tris buffer at 10 uM incubated for 0.5 hrs by LC/MS/MS method. Type of data set: ADME. Conditions: read-out: Stability. In a few lines: (§2)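 Human placental alkaline phosphatase (1 unit/mL) incubated with compound at 10 µM in 89 mM tris buffer, pH 7.5, 37 °C; reactions in triplicate started by compound addition, sampled at 0, 15, 30, 60 min. For inhibition, HALT phosphatase inhibitor cocktail (100x dilution) added before compound. Samples quenched into EDTA, acetonitrile added, centrifuged, remaining compound measured by LC/MS/MS.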
T2 sequence (P05187 whole entry): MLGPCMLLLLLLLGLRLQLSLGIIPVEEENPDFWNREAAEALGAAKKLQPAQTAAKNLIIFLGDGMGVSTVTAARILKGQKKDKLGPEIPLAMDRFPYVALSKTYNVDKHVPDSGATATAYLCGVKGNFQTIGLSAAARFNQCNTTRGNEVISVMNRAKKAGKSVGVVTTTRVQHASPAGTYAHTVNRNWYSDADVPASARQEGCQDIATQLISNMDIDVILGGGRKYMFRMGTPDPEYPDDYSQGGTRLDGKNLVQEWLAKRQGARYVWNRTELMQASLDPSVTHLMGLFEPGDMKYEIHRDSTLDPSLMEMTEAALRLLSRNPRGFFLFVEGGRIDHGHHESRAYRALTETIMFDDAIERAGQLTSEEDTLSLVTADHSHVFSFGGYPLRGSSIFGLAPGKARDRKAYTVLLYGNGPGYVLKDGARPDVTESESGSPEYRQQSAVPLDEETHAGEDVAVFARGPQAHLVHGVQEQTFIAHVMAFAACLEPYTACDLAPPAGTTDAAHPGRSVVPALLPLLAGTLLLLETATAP

Data set [7] addresses T2, Alkaline phosphatase, placental type. The data set is described as follows: Stability assessed as human placental ALP-mediated drug degradation by measuring compound remaining level in pH 7.5 tris buffer at 10 uM incubated for 1 hr by LC/MS/MS method. It counts as ADME. As to conditions: read-out: Stability. Put shortly: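 Human placental ALP at 1 unit/mL, test compound at 10 µM in 89 mM tris pH 7.5, 37 °C. Run in triplicate, started by adding compound. Aliquots taken at 0, 15, 30 and 60 min and quenched into 10 mM EDTA plus acetonitrile. After centrifugation at 4 °C, percent remaining measured by LC/MS/MS.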

Data set [8] in a line: Stability in pH 1.1 solution assessed as half-life at 37 degC. It counts as physicochemical.
Data set [9] relates to Rattus norvegicus. The data set is described as follows: AUC in Sprague-Dawley rat assessed as plasma BMS-582949 level at 10 mg/kg, po dose equivalent to BMS-582949 after 24 hrs by LC/MS/MS method. Also noted: time < 24 hr, dose 10 mg/kg, route oral. As to conditions: in vivo. Type of data set: ADME, organism-based.
For data set [10], the system named is Rattus norvegicus. The data set can be described thus: AUC in Sprague-Dawley rat assessed as plasma BMS-582949 level at 100 mg/kg, po dose equivalent to BMS-582949 after 24 hrs by LC/MS/MS method. Type of data set: ADME, organism-based. More on the design: time < 24 hr, dose 100 mg/kg, route oral. As to conditions: in vivo.
Data set [11] concerns Cynomolgus monkey. The data set is described as follows: AUC in cynomolgus monkey assessed as plasma BMS-582949 level at 10 mg/kg, po dose equivalent to BMS-582949 after 24 hrs by LC/MS/MS method. More on the design: time < 24 hr, dose 10 mg/kg, route oral. It counts as ADME, organism-based, Macaca fascicularis. Conditions: in vivo. In a few lines:
(§3)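 Three overnight-fasted male cynomolgus monkeys (4.2-5.2 kg) given prodrug by oral gavage at 10 or 30 mg/kg, 5 mL/kg methocel suspension, one-week washout between doses. Femoral artery blood pre-dose and 0.25-24 h post-dose; plasma (centrifuged 4 °C) stored -20 °C and analysed by LC/MS/MS for parent.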

The target in data set [12] is T2, Alkaline phosphatase, placental type. The data set can be described thus: Stability assessed as human placental ALP-mediated drug degradation by measuring compound remaining level in pH 7.5 tris buffer at 10 uM incubated for 0.25 hrs in presence of HALT phosphatase inhibitor cocktail by LC/MS/MS method. Conditions: pH 7.5, with HALT phosphatase inhibitor cocktail, read-out: Stability. Type of data set: ADME. Put shortly: as §2

The subject of another data set is Caco-2. The data set is described as follows: Drug level in apical side of human Caco2 cells incubated at 37 degC for 2 hrs. As to conditions: caco-2, 2 h. It counts as ADME, cell-based. Put shortly: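 Compounds loaded on apical side of Caco-2 monolayers and incubated at 37 °C for 2 h; prodrug, intermediate and parent measured on apical and basal sides.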
Data set [13] relates to Cynomolgus monkey. The data set is described as follows: Bioavailability in cynomolgus monkey assessed as plasma BMS-582949 level at 30 mg/kg, po dose equivalent to BMS-582949 after 24 hrs by LC/MS/MS method. As to conditions: in vivo. It counts as ADME, organism-based, Macaca fascicularis. Put shortly:
as §3

Data set [14] concerns Cynomolgus monkey. The data set can be described thus: Cmax in cynomolgus monkey assessed as plasma BMS-582949 level at 30 mg/kg, po dose equivalent to BMS-582949 after 24 hrs by LC/MS/MS method. It counts as ADME, organism-based, Macaca fascicularis. More on the design: dose 30 mg/kg, route oral. As to conditions: in vivo. Put shortly: as §3
In data set [15] the test system is Rattus norvegicus. The data set can be described thus: Inhibition of LPS-induced TNFalpha level in Lewis rat at 0.03 to 10 mg/kg, po dose equivalent to BMS-582949 dosed 1 hr before LPS challenge and measured 90 mins post LPS challenge by ELISA method. Type of data set: functional. In a few lines: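 Male Lewis rats (200-250 g) dosed orally 1 h before IP injection of 10ug E. coli O111:B4 LPS in 1.0 mL sterile saline; prodrug as suspension in 0.75% Methocel, 0.1% Tween 80, parent in PEG 300, controls given vehicle. Blood taken 90 min after LPS; serum TNF measured by ELISA; ED50 expressed as parent equivalent.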

Data set [16] addresses T2, Alkaline phosphatase, placental type. The data set is described as follows: Stability assessed as human placental ALP-mediated drug degradation by measuring compound remaining level in pH 7.5 tris buffer at 10 uM incubated for 0.5 hrs in presence of HALT phosphatase inhibitor cocktail by LC/MS/MS method. It counts as ADME. Conditions: pH 7.5, with HALT phosphatase inhibitor cocktail, read-out: Stability. Put shortly:
as §2

Values after ≈ are worked out from the molar mass of the structure shown.

As to `CCCN(C(=O)OCOC(=O)Cc1ccc(OP(=O)(O)O)cc1)C(=O)c1cn2ncnc(Nc3cc(C(=O)NC4CC4)ccc3C)c2c1C`, the AUC was 3.1 µM·h in the data set on Rattus norvegicus [1], 78 µM·h in the data set with Rattus norvegicus [9], 875 µM·h in the data set with Rattus norvegicus [10] and 24 µM·h in the data set with Cynomolgus monkey [11]. Besides, the remaining at 1 h, 10 µM at Liver carboxylesterase [2] was determined as 100%; in data set [7], 10.9%. This compound had a solubility in data set [3] of 100 µg/mL (≈ 144 µM). Further, the remaining at 0.25 h, 10 µM (on Liver carboxylesterase [4]; in data set [12]) was 100% each time. In addition, the inhibition in vivo at 1 mg/kg with Rattus norvegicus [5] turned out to be 39%. For the same compound, the figures for the remaining at 0.5 h, 10 µM in data set [6] and in [16] were 11.1% and 94%, respectively. The half-life in data set [8] was 21 h. In the data set with Caco-2, the Drug uptake result is reported as “Active”. Moreover, in the data set with Cynomolgus monkey [13], the F was determined as 69%. For the same compound, the Cmax in the data set on Cynomolgus monkey [14] worked out at 29 µM. In addition, in the data set with Rattus norvegicus [15], the ED50 is reported as 0.89 mg. Also, in the data set on Rattus norvegicus [15], the inhibition entry is “Dose-dependent effect”.
